Results reported in PMC2757127 (Platelets, 2008).
Where two headings read alike, the source gives them in different places.

Key:
Format in all cases: cell-based
LPA1 = LPA1 (Homo sapiens, UniProt Q92633); assay: LPA-elicited Ca2+ transients in RH7777 cells stably expressing LPA1; conditions: for Effect on LPA1: heterologously expressed LPA1
Procedure, shortened: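 RH7777 cells stably expressing receptor, seeded on poly-L-lysine-coated wells at 5 × 10^4 cells/well overnight. Serum-starved 6 h in modified Krebs buffer (pH 7.4), loaded with Fura-2 AM for 35 min with 2% pluronic acid. Ca2+ recorded as the ratio of 520 nm emission at 340/380 nm excitation. Albumin arm: 15 µM BSA for 5 min before LPA. Quadruplicate.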

LPA4 = LPA4 (Homo sapiens, UniProt Q99677); assay: LPA-elicited Ca2+ transients in CHO cells stably expressing LPA4; conditions: for Effect on LPA4: Table II, heterologously expressed LPA4
LPA3 = biological target: T1, LPA3 (Homo sapiens, UniProt Q9UBY5); assay: LPA-elicited Ca2+ transients in RH7777 cells stably expressing LPA3; conditions: for Effect on LPA3: heterologously expressed LPA3
T1 sequence (Q9UBY5 1-353): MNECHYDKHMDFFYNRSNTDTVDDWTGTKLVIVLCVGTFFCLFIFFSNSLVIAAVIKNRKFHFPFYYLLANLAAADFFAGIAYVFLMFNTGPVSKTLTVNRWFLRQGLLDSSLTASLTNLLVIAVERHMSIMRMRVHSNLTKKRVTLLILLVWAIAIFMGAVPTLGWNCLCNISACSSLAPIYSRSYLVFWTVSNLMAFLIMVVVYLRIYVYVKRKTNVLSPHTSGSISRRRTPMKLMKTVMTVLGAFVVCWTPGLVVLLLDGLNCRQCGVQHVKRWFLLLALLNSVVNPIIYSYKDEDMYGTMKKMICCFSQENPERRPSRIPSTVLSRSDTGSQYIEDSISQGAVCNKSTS

LPA5 = LPA5 (Homo sapiens, UniProt Q9H1C0); assay: LPA-elicited Ca2+ transients in RH7777 cells transiently transfected with LPA5; conditions: for Effect on LPA5: heterologously expressed LPA5; for Emax: relative to LPA 18:1
LPA2 = LPA2 (Homo sapiens, UniProt Q9HBW0); assay: LPA-elicited Ca2+ transients in RH7777 cells stably expressing LPA2; conditions: for Effect on LPA2: heterologously expressed LPA2
human platelets = assay: Measurement of platelet cAMP; conditions: LPA 0.02–40 µM, 30 s–15 min; iloprost 50 nM, 1 minute
Procedure, shortened: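 Human platelets from PRP pretreated with acetylsalicylic acid 1 mM and apyrase 0.3 U/mL (15 min, 37°C), washed, resuspended at 400,000/µL in HEPES buffer with glucose and apyrase (pH 7.4). Stirred suspensions were warmed 2 min at 37°C, then exposed to agonist for the set time. cAMP was measured by enzyme immunoassay. Mean ± SD, n=3 donors; Student's test, P 0.05.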

washed human platelets = assay: Platelet shape change; conditions: read-out: Platelets EC50, Table IV, n=4, mean ± SD
Procedure, shortened: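 Washed human platelets were prepared from aspirin (1 mM)/apyrase-treated PRP and resuspended at 400,000/µL in HEPES buffer (pH 7.4) with glucose and 0.6 U/mL apyrase. Stirred at 1100 rpm and 37°C for 2 min, then given increasing agonist concentrations in methanol or FAF-BSA buffer (lipid:BSA 4:1). Shape change read as the fall in light transmission in an aggregometer. Four donors.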

[1] = read-out: LPA5 transiently transfected RH7777 cells EC50, Table IV, mean ± SD
[2] = 15µM FAF-BSA, 5 min pre-incubation

Chain of LPA4 (Q99677 whole entry): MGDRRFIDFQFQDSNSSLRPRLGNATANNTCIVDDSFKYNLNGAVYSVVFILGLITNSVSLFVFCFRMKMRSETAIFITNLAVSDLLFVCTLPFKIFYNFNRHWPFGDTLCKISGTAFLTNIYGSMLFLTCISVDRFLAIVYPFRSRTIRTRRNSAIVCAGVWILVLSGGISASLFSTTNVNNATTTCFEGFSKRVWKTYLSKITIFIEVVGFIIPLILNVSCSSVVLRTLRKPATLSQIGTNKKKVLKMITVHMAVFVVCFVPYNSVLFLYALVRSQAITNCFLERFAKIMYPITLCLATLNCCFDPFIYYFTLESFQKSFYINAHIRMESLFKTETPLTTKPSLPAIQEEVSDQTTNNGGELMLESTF
Chain of LPA1 (Q92633 whole entry): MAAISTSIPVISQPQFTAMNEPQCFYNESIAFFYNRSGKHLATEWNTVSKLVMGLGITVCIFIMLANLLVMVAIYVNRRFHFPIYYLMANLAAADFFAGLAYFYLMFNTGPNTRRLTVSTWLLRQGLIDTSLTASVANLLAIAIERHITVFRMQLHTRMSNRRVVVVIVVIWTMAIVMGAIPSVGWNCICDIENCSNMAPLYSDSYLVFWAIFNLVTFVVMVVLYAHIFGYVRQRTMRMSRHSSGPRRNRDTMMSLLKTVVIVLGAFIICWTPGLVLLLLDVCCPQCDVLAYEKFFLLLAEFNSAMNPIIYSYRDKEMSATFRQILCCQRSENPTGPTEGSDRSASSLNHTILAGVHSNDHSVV
Chain of LPA2 (Q9HBW0 whole entry): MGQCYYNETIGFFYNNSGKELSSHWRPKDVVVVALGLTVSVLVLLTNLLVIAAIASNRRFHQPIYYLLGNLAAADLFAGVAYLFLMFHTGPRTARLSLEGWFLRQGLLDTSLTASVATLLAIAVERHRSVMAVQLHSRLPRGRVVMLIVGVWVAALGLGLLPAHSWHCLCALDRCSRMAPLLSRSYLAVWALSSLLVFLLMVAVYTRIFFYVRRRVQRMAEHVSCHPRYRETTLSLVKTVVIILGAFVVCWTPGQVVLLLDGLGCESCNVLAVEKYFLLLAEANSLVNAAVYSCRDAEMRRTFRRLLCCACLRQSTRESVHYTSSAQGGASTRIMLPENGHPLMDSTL
Chain of LPA5 (Q9H1C0 whole entry): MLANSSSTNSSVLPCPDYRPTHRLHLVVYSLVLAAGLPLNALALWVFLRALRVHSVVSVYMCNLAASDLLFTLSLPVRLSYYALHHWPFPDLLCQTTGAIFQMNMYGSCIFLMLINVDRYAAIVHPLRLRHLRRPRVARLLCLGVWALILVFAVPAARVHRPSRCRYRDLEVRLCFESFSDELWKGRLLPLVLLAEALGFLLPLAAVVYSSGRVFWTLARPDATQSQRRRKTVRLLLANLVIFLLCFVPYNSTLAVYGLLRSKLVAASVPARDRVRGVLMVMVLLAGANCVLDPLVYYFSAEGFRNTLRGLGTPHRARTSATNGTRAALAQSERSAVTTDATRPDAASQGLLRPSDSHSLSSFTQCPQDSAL

Compound: CCCCCCCCCCCCCCCC(=O)N[C@@H](COP(=O)(O)O)C(=O)O [NPSPA, N-palmitoyl-serine phosphoric acid]
- Effect on LPA1 (LPA1; Table II): Partial agonist
- EC50 (LPA1; Table II, LPA1): 740 nM
- Emax (LPA1; Table II, LPA1, relative to LPA 18:1): 63%
- Effect on LPA4 (LPA4): No effect
- Effect on LPA3 (LPA3; Table II): Partial agonist
- EC50 (LPA3; Table II, LPA3): 730 nM
- Emax (LPA3; Table II, LPA3, relative to LPA 18:1): 81%
- Effect on LPA5 (LPA5; Table II): Partial agonist
- EC50 (LPA5; Table II, LPA5): 420 nM
- Emax (LPA5; Table II, LPA5): 23%
- Effect on LPA2 (LPA2; Table II): Partial agonist
- EC50 (LPA2; Table II, LPA2): 11900 nM
- Emax (LPA2; Table II, LPA2, relative to LPA 18:1): 46%

Compound: CCCCCCCCCCCCCCCC(=O)N[C@@H](Cc1ccc(OP(=O)(O)O)cc1)C(=O)O [NPTPA, N-palmitoyl-tyrosine phosphoric acid]
- Effect on LPA1 (LPA1; Table II): Antagonist
- Ki (LPA1; Table II, LPA1, inhibitory binding constant): 530 nM
- Ki (LPA1; read-out: Ki at LPA1, text b35): 533 nM
- Effect on LPA4 (LPA4): No effect
- Effect on LPA3 (LPA3; Table II): No effect
- Effect on LPA5 (LPA5; Table II): Partial agonist
- Emax (LPA5; Table II, LPA5): 72.0%
- Effect on LPA2 (LPA2; Table II): No effect

Compound: CCCCCCCCCCCCCCCC(=O)OC[C@@H](O)COP(=O)(O)O [acyl-LPA 16:0]
- Change in platelet cAMP levels (human platelets): did not affect

Compound: CCCCCCCCCCCCCCCCOC[C@@H](O)COP(=O)(O)O [alkyl-LPA 16:0]
- Change in platelet cAMP levels (human platelets): did not affect
- EC50 (LPA5; [1]): 4.1 ± 2.1 nM
- EC50 (washed human platelets): 4.6 ± 0.98 nM

Compound: CCCCCCCCCCCCCCCCCCOC[C@@H](O)COP(=O)(O)O [alkyl-LPA 18:0]
- EC50 (LPA5; [1]): 69.9 ± 21.4 nM
- EC50 (washed human platelets): 20.2 ± 17.5 nM

Compound: CC#CCC(C)[C@H](O)/C=C/[C@@H]1[C@H]2C/C(=C/CCCC(=O)O)C[C@H]2C[C@H]1O (stereo partly drawn) [iloprost]
- Change in platelet cAMP levels (human platelets): robust increase

Compound: fatty acid free bovine serum albumin [FAF-BSA]
- Effect on activation of LPA1 by LPA (LPA1; [2]): did not inhibit
- Inhibition of LPA4 activation (LPA4; [2]): 40%
- Effect on activation of LPA3 by LPA (LPA3; [2]): did not inhibit
- Effect on activation of LPA5 by LPA (LPA5; [2]): did not inhibit
- Effect on activation of LPA2 by LPA (LPA2; [2]): did not inhibit
